One data set addresses Focal adhesion kinase 1 (Homo sapiens, UniProt Q05397). The data set is described as follows: Inhibition of recombinant FAK. In a few lines:
(§1)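 Purified recombinant kinases under optimized conditions with peptide substrates. ATP was set at each kinase's Km. Phosphorylation was read by microfluidic mobility-shift separation of substrate and product; IC50 determined.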

Data set [1] has as its target Tyrosine-protein kinase JAK2 (Homo sapiens, UniProt O60674). The data set is described as follows: Inhibition of recombinant JAK2. A digest of the protocol:
(§2)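 Purified recombinant kinases were tested under optimized conditions with peptide substrates. ATP was set at each kinase's Km. Phosphorylation was read out by microfluidic mobility shift, and IC50 values were determined.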

The test system of data set [2] is RT-112. The data set is described as follows: Antitumor activity against human RT112 cells xenografted in nude rowett rat assessed as tumor regression at 15 mg/kg, po qd administered for 20 days. It counts as functional. In a few lines: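 Female nude Rowett rats aged 6–9 weeks were given 1×10^6 RT112 cells subcutaneously in HBSS/50% Matrigel. Treatment began at about 100 mm3 mean tumor volume (n = 8): monophosphate salt in acetate buffer pH 4.6/PEG300 (1:1) by gavage, 5 mL/kg, at 5, 10, 15 mg/kg/qd free base for 20 days. Tumors were measured by caliper (L×W×H×π/6). Readouts were T/C and % regression from start volume.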

Data set [3] deals with Rattus norvegicus. The data set is described as follows: Inhibition of FGFR autophosphorylation in RT112 tumour bearing nude Rowett rat assessed as decrease in pMAPK concentration at 4.25 mg/kg, po administered as a single dose by Western blot analysis. It counts as functional, organism-based. Also noted: dose 4.25 mg/kg. In a few lines:
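RT112 subcutaneous xenografts in female nude Rowett rats (n = 4). Single oral gavage of the monophosphate salt at 4.25 or 8.51 mg/kg (free base equivalents) in acetic acid–acetate buffer pH 4.6/PEG300 (1:1). Tumors were collected at time points up to 24 h, frozen, homogenized and lysed. Western blots probed pFRS2(Tyr196) and pMAPK, with total FRS2, total MAPK or β-tubulin as loading controls.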
(Immunoblotting shows a protein as a band on a membrane.)

The target in another data set is Cytochrome P450 2C19 (Homo sapiens, UniProt P33261). Briefly: Inhibition of CYP2C19 using CEC as substrate. It counts as ADME. A digest of the protocol: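 Human CYP450 inhibition was measured with isoform-specific fluorogenic probe substrates: CEC for 1A2 and 2C19, MFC for 2C9, AMMC for 2D6. Incubation was at 37 °C with an NADPH-regenerating system in 384-well format. Metabolite was quantified by fluorescence, and IC50 was obtained by curve fitting.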

Data set [4] in a line: Antiproliferative activity against human JMSU1 cells overexpressing wild type FGFR3 after 72 hrs. The settings on record: JMSU-1, 72 h. It counts as functional, cell-based. In a few lines: (§3)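 Bladder cancer lines from ATCC or DSMZ were seeded in 96-well plates (RT4, RT112 at 8500 cells/well; others at 5000 cells/well) in growth medium. Compound dilutions or DMSO were added 24 h later and incubated 72 h. Cells were fixed with glutaraldehyde, stained with 0.05% methylene blue and eluted with 3% HCl, then OD650 nm was read.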

Data set [5] has as its system Rattus norvegicus. Briefly: Dose normalized AUC in Wistar rat at 10 mg/kg, po by LC-MS/MS analysis. It counts as ADME, organism-based. Set-up: dose 10 mg/kg, route oral. The settings on record: in vivo. In a few lines:
(§4)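 Female Wistar rats received either an iv femoral-vein dose of 5 mg/kg in NMP/PEG200 (1:9) or an oral dose of monophosphate salt at 10 mg/kg (free base) in acetate buffer pH 4.6/PEG300. Plasma was sampled by sublingual bleeding at 0.083–24 h (n = 4 staggered, or n = 3–4 serial). Plasma levels were measured by LC-MS/MS (LOQ 10 ng/mL).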

In data set [6] the test system is Rattus norvegicus. Briefly: Toxicity in nude Rowett rat xenografted with human RT112 cells assessed as weight loss at 10 mg/kg, po qd administered for 20 days. It counts as organism-based, RT-112. Set-up: dose 10 mg/kg, route oral. Conditions: in vivo, 480 h. In a few lines: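 Female nude Rowett rats carried subcutaneous RT112 tumors (1 × 10^6 cells in Matrigel), starting at about 100 mm3. The monophosphate salt was gavaged daily for 20 days at 5, 10 or 15 mg/kg (free base) in acetate buffer pH 4.6/PEG300 (1:1), n = 8. Body weight and morbidity were monitored; ANOVA with Dunnett's test.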

In the next data set the test system is SW780. Briefly: Antiproliferative activity against human SW780 cells overexpressing wild type FGFR3 after 72 hrs. It counts as functional, cell-based. The settings on record: SW780, 72 h. A digest of the protocol:
as §3

The subject of data set [7] is RT-112. Briefly: Antiproliferative activity against human RT112 cells overexpressing wild type FGFR3 after 72 hrs. It counts as functional, cell-based. Conditions: RT-112, 72 h. A digest of the protocol: as §3
Data set [8] addresses Tyrosine-protein kinase Lck (Homo sapiens, UniProt P06239). The data set is described as follows: Inhibition of recombinant LCK kinase. A digest of the protocol:
(§5)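 Purified recombinant kinases under optimized conditions, with peptide substrates and ATP at each kinase's Km. Phosphorylation was read out by microfluidic mobility shift, and IC50 values were obtained.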

Another data set has as its system Mus musculus. The data set is described as follows: Antiangiogenic activity in po dosed FVB mouse agar chamber model assessed as inhibition of b-FGF-induced angiogenesis around the capsule. It counts as functional, organism-based. In a few lines: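 Female FVB mice implanted subcutaneously with perfluoroalkoxy-Teflon chambers holding 0.8% agar with 20 U/mL heparin, with or without dog VEGF 2 μg/mL or bFGF 0.3 μg/mL. Oral dosing at 10, 30, 50 mg/kg/day in 10% NMP/PEG300 (5 mL/kg), started before implantation and continued 3 days. Capsules were removed 24 h after the last dose. Readout was capsule weight and Tie-2 by ELISA, as % inhibition against vehicle and no-growth-factor background.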

Data set [9] can be described thus: Clearance in Wistar rat at 5 mg/kg, iv by LC-MS/MS analysis. It counts as ADME, organism-based. Also noted: dose 5 mg/kg, route intravenous. The settings on record: in vivo. A digest of the protocol: as §4
In data set [10] the target is Proto-oncogene tyrosine-protein kinase Src (Homo sapiens, UniProt P12931). Briefly: Inhibition of recombinant SRC. In a few lines:
as §2

In another data set the test system is Plasma. Briefly: Dose normalized AUC in plasma of RT112/luc1 cells implanted athymic nude mouse at 20 mg/kg, po by LC/MS/MS analysis. It counts as ADME, organism-based. Set-up: dose 20 mg/kg, route oral. Conditions: in vivo. A digest of the protocol:
(§6)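 Female athymic nude mice carried subcutaneous RT112/luc1 tumors (5×10^6 cells, 50% Matrigel; about 300–400 mm3). Dosing was either 5 mg/kg iv by tail vein in NMP/PEG200 (1:9) or 20 mg/kg oral suspension in PEG300/D5W (2:1). Groups of mice (n = 4) were sacrificed at 0.083–24 h. Plasma and tumor levels were measured by LC-MS/MS (LOQ 5 ng/mL, 10 ng/g).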

The target of data set [11] is Mitogen-activated protein kinase 14 (Homo sapiens, UniProt Q16539). The data set is described as follows: Inhibition of recombinant p38alpha. In a few lines: as §1
A further data set concerns BaF3. Briefly: Antiproliferative activity against mouse BAF3 cell line transformed with TEL-FGFR3 construct after 48 hrs by luciferase bioluminescent assay. It counts as functional, cell-based. Conditions: BaF3, 48 h. A digest of the protocol:
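IL-3-independent BaF3 or BaF3 Tel-TK cells were grown in RPMI-1640 with 10% FBS and seeded at 4250 cells/well in 384-well plates. Compound serially diluted in DMSO was pin-transferred, followed by 48 h at 37 °C, 5% CO2. Viability was read by Bright-Glo luciferase luminescence.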

Data set [12] addresses Tyrosine-protein kinase ZAP-70 (Homo sapiens, UniProt P43403). Briefly: Inhibition of recombinant ZAP70. A digest of the protocol: as §2
For data set [13], the target named is Tyrosine-protein kinase Lyn (Homo sapiens, UniProt P07948). The data set is described as follows: Inhibition of recombinant LYN kinase. A digest of the protocol: as §5
The target in data set [14] is Interleukin-1 receptor-associated kinase 4 (Homo sapiens, UniProt Q9NWZ3). Briefly: Inhibition of recombinant IRAK4. In a few lines: as §1
Data set [15] in a line: Half life in plasma of RT112/luc1 cells implanted athymic nude mouse at 5 mg/kg, iv by LC/MS/MS analysis. It counts as ADME, organism-based. Set-up: dose 5 mg/kg, route intravenous. A digest of the protocol:
as §6

SMILES strings stand for the structures. Calls of active or inactive are those of the source. The rule behind the calls is not given here. A value given as a limit tells only on which side of the number the result lay.

Chain of Focal adhesion kinase 1 (Q05397 whole entry): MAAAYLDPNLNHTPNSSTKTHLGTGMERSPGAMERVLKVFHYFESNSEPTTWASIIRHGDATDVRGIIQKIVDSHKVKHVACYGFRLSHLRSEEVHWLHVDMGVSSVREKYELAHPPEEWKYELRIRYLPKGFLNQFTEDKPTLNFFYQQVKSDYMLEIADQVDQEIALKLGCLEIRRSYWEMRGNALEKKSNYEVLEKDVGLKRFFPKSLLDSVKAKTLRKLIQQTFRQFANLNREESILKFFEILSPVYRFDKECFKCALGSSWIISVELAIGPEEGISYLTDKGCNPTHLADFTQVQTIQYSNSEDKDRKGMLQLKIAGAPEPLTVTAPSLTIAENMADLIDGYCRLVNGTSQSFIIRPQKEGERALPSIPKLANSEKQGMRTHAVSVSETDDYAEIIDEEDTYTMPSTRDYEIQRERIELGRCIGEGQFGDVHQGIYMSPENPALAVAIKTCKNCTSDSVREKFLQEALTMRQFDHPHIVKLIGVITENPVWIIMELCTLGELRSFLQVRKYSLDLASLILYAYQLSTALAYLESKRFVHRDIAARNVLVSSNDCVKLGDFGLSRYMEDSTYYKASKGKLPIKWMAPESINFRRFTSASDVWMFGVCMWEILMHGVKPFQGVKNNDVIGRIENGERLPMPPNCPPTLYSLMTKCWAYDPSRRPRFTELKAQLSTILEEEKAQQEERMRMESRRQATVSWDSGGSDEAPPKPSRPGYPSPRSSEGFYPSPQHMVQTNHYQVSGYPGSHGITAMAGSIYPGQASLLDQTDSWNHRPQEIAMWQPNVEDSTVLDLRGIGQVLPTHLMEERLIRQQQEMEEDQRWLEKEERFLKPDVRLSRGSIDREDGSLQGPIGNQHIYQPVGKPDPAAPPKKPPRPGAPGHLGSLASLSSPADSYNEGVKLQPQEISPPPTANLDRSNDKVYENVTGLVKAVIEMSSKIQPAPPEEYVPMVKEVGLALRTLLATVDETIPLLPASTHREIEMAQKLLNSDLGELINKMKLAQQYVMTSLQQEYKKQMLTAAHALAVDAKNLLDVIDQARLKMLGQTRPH
Chain of Tyrosine-protein kinase Lck (P06239 whole entry): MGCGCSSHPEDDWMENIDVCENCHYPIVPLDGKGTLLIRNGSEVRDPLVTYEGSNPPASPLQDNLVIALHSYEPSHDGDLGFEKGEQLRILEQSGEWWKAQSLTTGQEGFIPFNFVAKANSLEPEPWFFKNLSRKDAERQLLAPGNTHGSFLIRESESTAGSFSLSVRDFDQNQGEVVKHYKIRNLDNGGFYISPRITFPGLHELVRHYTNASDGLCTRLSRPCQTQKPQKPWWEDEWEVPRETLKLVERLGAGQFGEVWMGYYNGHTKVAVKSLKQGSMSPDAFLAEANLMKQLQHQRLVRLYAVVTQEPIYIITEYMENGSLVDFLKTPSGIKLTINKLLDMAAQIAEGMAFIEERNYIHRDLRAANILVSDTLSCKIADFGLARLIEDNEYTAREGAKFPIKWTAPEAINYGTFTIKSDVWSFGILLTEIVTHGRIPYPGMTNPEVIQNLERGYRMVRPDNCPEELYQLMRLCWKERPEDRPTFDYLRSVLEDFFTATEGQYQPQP
Chain of Tyrosine-protein kinase ZAP-70 (P43403 whole entry): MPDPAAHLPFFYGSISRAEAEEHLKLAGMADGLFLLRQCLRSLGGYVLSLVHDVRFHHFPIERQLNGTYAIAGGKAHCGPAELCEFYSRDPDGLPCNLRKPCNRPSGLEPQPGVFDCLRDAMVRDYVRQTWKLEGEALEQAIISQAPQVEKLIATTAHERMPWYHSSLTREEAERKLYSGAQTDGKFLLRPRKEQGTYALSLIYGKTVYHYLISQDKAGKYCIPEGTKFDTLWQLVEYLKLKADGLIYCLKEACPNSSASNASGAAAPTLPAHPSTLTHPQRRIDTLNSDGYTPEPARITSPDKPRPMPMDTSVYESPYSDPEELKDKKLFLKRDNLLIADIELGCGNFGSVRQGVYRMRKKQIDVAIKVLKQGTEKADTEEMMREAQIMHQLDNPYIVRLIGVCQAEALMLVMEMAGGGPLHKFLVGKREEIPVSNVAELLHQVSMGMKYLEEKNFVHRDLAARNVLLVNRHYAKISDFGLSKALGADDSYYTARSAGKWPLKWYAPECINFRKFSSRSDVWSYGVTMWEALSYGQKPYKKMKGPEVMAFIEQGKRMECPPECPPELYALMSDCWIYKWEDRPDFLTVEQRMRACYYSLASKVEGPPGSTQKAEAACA
Chain of Tyrosine-protein kinase JAK2 (O60674 whole entry): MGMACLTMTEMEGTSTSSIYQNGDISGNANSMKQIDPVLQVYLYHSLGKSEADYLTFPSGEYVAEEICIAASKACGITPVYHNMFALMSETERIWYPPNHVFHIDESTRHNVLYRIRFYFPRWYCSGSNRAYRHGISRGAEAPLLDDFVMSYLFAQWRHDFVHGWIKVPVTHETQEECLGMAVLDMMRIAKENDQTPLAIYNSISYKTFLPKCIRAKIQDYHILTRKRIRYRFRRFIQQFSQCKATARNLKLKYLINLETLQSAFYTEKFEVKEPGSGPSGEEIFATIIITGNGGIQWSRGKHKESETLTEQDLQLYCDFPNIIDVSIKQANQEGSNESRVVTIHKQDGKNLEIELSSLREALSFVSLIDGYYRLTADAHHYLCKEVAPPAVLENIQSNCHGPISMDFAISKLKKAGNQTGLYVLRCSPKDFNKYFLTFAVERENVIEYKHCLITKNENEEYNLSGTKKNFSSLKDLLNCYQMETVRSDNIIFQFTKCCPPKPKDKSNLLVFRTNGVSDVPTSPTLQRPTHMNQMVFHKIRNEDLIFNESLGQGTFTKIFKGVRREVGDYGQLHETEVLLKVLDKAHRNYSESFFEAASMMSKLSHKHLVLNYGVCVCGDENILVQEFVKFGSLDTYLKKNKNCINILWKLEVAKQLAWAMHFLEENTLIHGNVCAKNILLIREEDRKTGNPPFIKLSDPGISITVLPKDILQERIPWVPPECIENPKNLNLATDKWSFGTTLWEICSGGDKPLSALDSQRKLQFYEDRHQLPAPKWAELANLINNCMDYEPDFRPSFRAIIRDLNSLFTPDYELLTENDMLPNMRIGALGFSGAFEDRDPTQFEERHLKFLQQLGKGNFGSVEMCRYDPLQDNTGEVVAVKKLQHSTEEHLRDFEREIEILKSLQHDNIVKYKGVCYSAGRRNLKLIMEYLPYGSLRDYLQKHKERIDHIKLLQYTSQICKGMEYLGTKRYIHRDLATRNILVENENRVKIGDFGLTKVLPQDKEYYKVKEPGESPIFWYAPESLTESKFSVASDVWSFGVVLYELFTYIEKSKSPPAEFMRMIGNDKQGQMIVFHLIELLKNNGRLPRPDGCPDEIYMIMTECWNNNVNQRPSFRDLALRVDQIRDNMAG
Chain of Interleukin-1 receptor-associated kinase 4 (Q9NWZ3 whole entry): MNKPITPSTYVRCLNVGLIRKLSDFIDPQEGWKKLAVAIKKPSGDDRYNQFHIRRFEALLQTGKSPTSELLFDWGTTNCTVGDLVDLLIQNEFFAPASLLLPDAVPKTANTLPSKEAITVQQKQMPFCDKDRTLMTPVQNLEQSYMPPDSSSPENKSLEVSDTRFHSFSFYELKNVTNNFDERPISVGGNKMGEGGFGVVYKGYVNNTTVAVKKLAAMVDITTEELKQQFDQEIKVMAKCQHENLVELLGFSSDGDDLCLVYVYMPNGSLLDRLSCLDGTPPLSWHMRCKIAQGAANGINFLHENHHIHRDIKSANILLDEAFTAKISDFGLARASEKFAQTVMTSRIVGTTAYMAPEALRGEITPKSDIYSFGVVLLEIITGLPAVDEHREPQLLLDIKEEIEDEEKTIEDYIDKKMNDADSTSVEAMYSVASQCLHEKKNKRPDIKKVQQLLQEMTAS
Chain of Proto-oncogene tyrosine-protein kinase Src (P12931 2-536 limits assumed): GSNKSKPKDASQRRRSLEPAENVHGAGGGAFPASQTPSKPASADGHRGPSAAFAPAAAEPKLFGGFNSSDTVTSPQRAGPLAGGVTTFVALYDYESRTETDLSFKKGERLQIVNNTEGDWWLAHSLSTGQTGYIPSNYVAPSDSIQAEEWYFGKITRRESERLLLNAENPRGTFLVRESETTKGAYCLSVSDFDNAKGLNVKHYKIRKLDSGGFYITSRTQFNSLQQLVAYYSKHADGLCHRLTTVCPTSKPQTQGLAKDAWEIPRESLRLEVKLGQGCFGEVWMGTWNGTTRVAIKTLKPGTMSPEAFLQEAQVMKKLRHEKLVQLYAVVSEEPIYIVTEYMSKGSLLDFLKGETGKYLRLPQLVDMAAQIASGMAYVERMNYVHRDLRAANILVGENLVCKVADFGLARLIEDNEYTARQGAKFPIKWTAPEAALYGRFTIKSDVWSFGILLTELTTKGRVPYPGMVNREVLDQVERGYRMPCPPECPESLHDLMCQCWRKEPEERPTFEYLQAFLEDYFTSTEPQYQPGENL
Chain of Tyrosine-protein kinase Lyn (P07948 whole entry): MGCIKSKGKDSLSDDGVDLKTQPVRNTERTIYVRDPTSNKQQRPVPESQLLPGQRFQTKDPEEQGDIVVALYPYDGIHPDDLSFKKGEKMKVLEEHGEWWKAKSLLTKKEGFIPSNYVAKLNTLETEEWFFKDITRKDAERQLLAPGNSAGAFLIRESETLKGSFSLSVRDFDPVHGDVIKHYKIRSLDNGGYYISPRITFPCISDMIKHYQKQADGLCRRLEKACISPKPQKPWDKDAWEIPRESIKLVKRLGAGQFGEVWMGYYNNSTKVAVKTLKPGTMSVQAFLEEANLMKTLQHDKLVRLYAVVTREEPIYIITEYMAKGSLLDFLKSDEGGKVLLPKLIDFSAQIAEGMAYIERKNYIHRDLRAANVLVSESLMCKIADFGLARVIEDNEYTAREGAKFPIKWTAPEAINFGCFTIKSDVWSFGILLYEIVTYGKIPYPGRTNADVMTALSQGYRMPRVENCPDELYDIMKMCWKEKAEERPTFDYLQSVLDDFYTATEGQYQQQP

Regarding `CCN1CCN(c2ccc(Nc3cc(N(C)C(=O)Nc4c(Cl)c(OC)cc(OC)c4Cl)ncn3)cc2)CC1.O=P(O)(O)O` [INFIGRATINIB PHOSPHATE], the IC50 – broadly, the midpoint of a concentration-inhibition curve – at Focal adhesion kinase 1 was over 10 µM; in data set [1], over 10 µM; against Cytochrome P450 2C19, over 10 µM; in [4], 15 nM; with SW780, 32 nM; in the data set with RT-112 [7], 5 nM. The IC50 is 2500 nM in data set [8]; over 10 µM in data set [10]; over 10 µM in data set [11]; 2 nM with BaF3; over 10 µM in data set [12]; 300 nM in [13]. The IC50 in [14] is over 10 µM. The Activity in the data set on RT-112 [2] was determined as 73%; in the data set on Rattus norvegicus [6] it was 4%. For the same molecule, the inhibition result in the data set on Rattus norvegicus [3] is “Active”. In addition, the AUC/dose in the data set with Rattus norvegicus [5] turned out to be 0.25 µM·h; in the data set on Plasma it was 0.18 µM·h. In addition, in the data set on Mus musculus, the inhibition entry is “Dose-dependent effect”. The clearance – broadly, a measure of how efficiently the substance is removed, as volume per time – in data set [9] is 60 mL/min/kg. Further, the half-life – broadly, how long it takes for the measured level to halve – in [15] is 558 min.

Source of the values: ChEMBL document CHEMBL1833940, “Discovery of 3-(2,6-dichloro-3,5-dimethoxy-phenyl)-1-{6-[4-(4-ethyl-piperazin-1-yl)-phenylamino]-pyrimidin-4-yl}-1-methyl-urea (NVP-BGJ398), a potent and selective inhibitor of the fibroblast growth factor receptor family of receptor tyrosine kinase” (J Med Chem, 2011).
